Biological target: T1, TcFPPS (Trypanosoma cruzi, UniProt Q95WL3)
T1 sequence (Q95WL3 1-362): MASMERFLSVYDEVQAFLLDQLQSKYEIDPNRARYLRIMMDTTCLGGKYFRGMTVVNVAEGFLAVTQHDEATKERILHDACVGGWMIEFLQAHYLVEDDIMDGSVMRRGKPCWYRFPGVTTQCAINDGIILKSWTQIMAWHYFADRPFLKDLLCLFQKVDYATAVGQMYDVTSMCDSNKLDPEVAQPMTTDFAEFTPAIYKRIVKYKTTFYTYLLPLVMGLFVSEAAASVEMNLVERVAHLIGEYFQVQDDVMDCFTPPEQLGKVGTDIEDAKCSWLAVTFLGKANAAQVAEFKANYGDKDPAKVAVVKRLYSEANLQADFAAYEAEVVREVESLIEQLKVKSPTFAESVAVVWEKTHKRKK
Experiment: isothermal titration calorimetry, two-sequential-site fit
Format: binding
Outline: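 TcFPPS carried an N-terminal His-tag, was expressed in E. coli BL21(DE3), and was purified by Ni-affinity and gel filtration. Protein at 22.5 μM was dialyzed into 20 mM HEPES pH 7.5, 1 M NaCl, 2 mM MgCl2, 2 mM TCEP. Test compound at 250 μM in the same buffer was injected (10 μL) every 300 s at 26°C. Dilution heats were subtracted and the first injection excluded. Isotherms were fitted to a two-sequential-site model.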

Compound	Kd [nM]
O=P(O)(O)C(O)(Cn1ccnc1)P(=O)(O)O [91B, zoledronate]	28.6
O=P(O)(O)C(O)(Cc1cnc2ccccn12)P(=O)(O)O [261A, minodronate]	10.9
O=P(O)(O)C(O)(Cc1cccnc1)P(=O)(O)O [Ris, risedronate]	66.7

— publication PMC3018326 (Proteins, 2010)
